From ChEMBL document CHEMBL1127016, “Inhibitors of the protease from human immunodeficiency virus: synthesis, enzyme inhibition, and antiviral activity of a series of compounds containing the dihydroxyethylene transition-state isostere” (J Med Chem, 1993)

Legend:
[1] = target: Human immunodeficiency virus type 1 protease (Human immunodeficiency virus 1, UniProt Q72874); assay: Inhibition of HIV-1 protease in vitro.
In short: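 Recombinant HIV-1 protease refolded from E. coli inclusion bodies; substrate peptide H-Val-Ser-Gln-Asn-Tyr-Pro-Ile-Val-OH at 2.5 mM. 30 °C, 100 mM sodium acetate pH 5.5 (MOPS for pH 7), 10% glycerol, 5% ethylene glycol, 0.1% NP-40. Inhibitor added before enzyme, five to seven concentrations; stopped at 30 min with TFA, HPLC; Ki from Dixon plots.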

Vaccinia virus [2] = assay: Anti viral activity against vaccinia virus in CV-1 (monkey kidney) cells at 1 uM.; format: functional; settings: Orthopoxvirus vaccinia, CV-1, in Primates
Vaccinia virus [3] = assay: Anti viral activity against vaccinia virus in CV-1 (monkey kidney) cells.; format: functional, Orthopoxvirus vaccinia; design: concentration or dose not given beside the values

Structure (SMILES)	Ki [1]	inhibition at 1 µM (Vaccinia virus [2])	Inhibition (Vaccinia virus [3])
CC(C)[C@@H](C(=O)N[C@H]1c2ccccc2CC1O)[C@@H](O)[C@H](O)[C@H](CC1CCCCC1)NC(=O)c1ccccc1 (stereo not given in full)	16 nM	–	–
CCC(C)[C@H](NC(=O)[C@H](C(C)C)[C@@H](O)[C@H](O)C(CC1CCCCC1)NC(=O)c1ccccc1OCSc1ccccc1)C(=O)NCc1nc2ccccc2[nH]1 (stereo not given in full)	5 nM	86%	–
CC(C)[C@@H](C(=O)N[C@H]1c2ccccc2CC1O)[C@@H](O)[C@H](O)[C@H](CC1CCCCC1)NC(=O)c1ncccc1OCCOc1ccccc1 (stereo not given in full)	> 200 nM	–	–
CCC(C)[C@H](NC(=O)[C@H](C(C)C)[C@@H](O)[C@H](O)[C@H](CC1CCCCC1)NC(=O)c1ncccc1OCCOCCOC)C(=O)NCc1nc2ccccc2[nH]1 (stereo not given in full)	100 nM	–	0%
CCC(C)[C@H](NC(=O)[C@H](C(C)C)[C@@H](O)[C@H](O)C(CC1CCCCC1)NC(=O)c1ccccc1OCCOCCOCCOC)C(=O)NCc1nc2ccccc2[nH]1 (stereo not given in full)	10 nM	65%	–
CC(C)[C@@H](C(=O)N[C@H]1c2ccccc2CC1O)[C@@H](O)[C@H](O)C(CC1CCCCC1)NC(=O)c1ncccc1OCSc1ccccc1 (stereo not given in full)	600 nM	0%	–
CCC(C)[C@H](NC(=O)[C@H](C(C)C)[C@@H](O)[C@H](O)[C@H](CC1CCCCC1)NC(=O)c1ccccc1OCCOc1ccccc1)C(=O)NCc1nc2ccccc2[nH]1 (stereo not given in full)	8 nM	–	86%
CC(C)[C@@H](C(=O)N[C@H]1c2ccccc2CC1O)[C@@H](O)[C@H](O)[C@H](CC1CCCCC1)NC(=O)CCOCCOc1ccccc1 (stereo not given in full)	> 200 nM	–	–
COCCOCCOCCOc1cccnc1C(=O)NC(CC1CCCCC1)[C@@H](O)[C@H](O)[C@H](C(=O)N[C@H]1c2ccccc2CC1O)C(C)C (stereo not given in full)	> 200 nM	–	–
CCC(C)[C@H](NC(=O)[C@H](C(C)C)[C@@H](O)[C@H](O)C(CC1CCCCC1)NC(=O)c1ncccc1OCCOCCOCCOC)C(=O)NCc1nc2ccccc2[nH]1 (stereo not given in full)	100 nM	0%	–
COCCOCCOCCOc1ccccc1C(=O)NC(CC1CCCCC1)[C@@H](O)[C@H](O)[C@H](C(=O)N[C@H]1c2ccccc2CC1O)C(C)C (stereo not given in full)	> 200 nM	–	–
CC[C@H](C)[C@H](NC(=O)[C@H](C(C)C)[C@@H](O)[C@H](O)[C@H](CC1CCCCC1)NC(=O)c1ccccc1)C(=O)NCc1nc2ccccc2[nH]1	36 nM	–	–
CC[C@H](C)[C@H](NC(=O)[C@H](C(C)C)[C@@H](O)[C@H](O)[C@H](CC1CCCCC1)NC(=O)C1CCCCC1)C(=O)NCc1ccccn1	22 nM	–	–
COCCOCCOc1cccnc1C(=O)N[C@@H](CC1CCCCC1)[C@@H](O)[C@H](O)[C@H](C(=O)N[C@H]1c2ccccc2CC1O)C(C)C (stereo not given in full)	> 200 nM	–	–
COCCOCCOc1ccccc1C(=O)N[C@@H](CC1CCCCC1)[C@@H](O)[C@H](O)[C@H](C(=O)N[C@H]1c2ccccc2CC1O)C(C)C (stereo not given in full)	200 nM	–	–
CCC(C)[C@H](NC(=O)[C@H](C(C)C)[C@@H](O)[C@H](O)[C@H](CC1CCCCC1)NC(=O)CCOCCOc1ccccc1)C(=O)NCc1nc2ccccc2[nH]1 (stereo not given in full)	4 nM	–	65%
CC(C)[C@@H](C(=O)N[C@H]1c2ccccc2CC1O)[C@@H](O)[C@H](O)C(CC1CCCCC1)NC(=O)c1ccccc1OCSc1ccccc1 (stereo not given in full)	200 nM	0%	–
CCC(C)[C@H](NC(=O)[C@H](C(C)C)[C@@H](O)[C@H](O)C(CC1CCCCC1)NC(=O)c1ncccc1OCSc1ccccc1)C(=O)NCc1nc2ccccc2[nH]1 (stereo not given in full)	140 nM	0%	–
CC(C)[C@@H](C(=O)N[C@H]1c2ccccc2CC1O)[C@@H](O)[C@H](O)[C@H](CC1CCCCC1)NC(=O)c1ccccc1OCCOc1ccccc1 (stereo not given in full)	> 200 nM	–	–
CCC(C)[C@H](NC(=O)[C@H](C(C)C)[C@@H](O)[C@H](O)[C@H](CC1CCCCC1)NC(=O)c1ncccc1OCCOc1ccccc1)C(=O)NCc1nc2ccccc2[nH]1 (stereo not given in full)	> 200 nM	–	0%
CCC(C)[C@H](NC(=O)[C@H](C(C)C)[C@@H](O)[C@H](O)C(CC1CCCCC1)NC(=O)C(Cc1c[nH]cn1)NC(=O)COc1cccc2ccccc12)C(=O)NCc1ccccn1 (stereo not given in full)	< 1 nM	–	–
CCC(C)[C@H](NC(=O)[C@H](C(C)C)[C@@H](O)[C@H](O)[C@H](CC1CCCCC1)NC(=O)c1ccc(C)cc1OCCOc1ccccc1)C(=O)NCc1nc2ccccc2[nH]1 (stereo not given in full)	48 nM	–	48%
CCC(C)[C@H](NC(=O)[C@H](C(C)C)[C@@H](O)[C@H](O)[C@H](CC1CCCCC1)NC(=O)c1ccccc1OCCOCCOC)C(=O)NCc1nc2ccccc2[nH]1 (stereo not given in full)	5 nM	–	56%
